Laboratory results reported in ChEMBL document CHEMBL2034960, “Bryonolic acid transcriptional control of anti-inflammatory and antioxidant genes in macrophages in vitro and in vivo” (J Nat Prod, 2012).
The source made the active and inactive calls. The calls are words filed in the database; no cut-off is given here.

Tests used:
RAW264.7 [1] = experiment: Cytotoxicity against mouse RAW264.7 cells at 100 uM after 8 hrs by MTT assay; type: cell-based; conditions: raw264.7, 8 h
RAW264.7 [2] = experiment: Antiinflammatory activity in mouse RAW264.7 cells assessed as inhibition of LPS-induced nitric oxide production at 50 to 100 uM after 24 hrs by Griess method; type: functional; parameters: scale not given: the % may be the effect or the level left
RAW264.7 [3] = experiment: Antioxidant activity in LPS-stimulated mouse RAW264.7 cells assessed as induction of HO-1 mRNA expression at 100 uM after 4 hrs by RT-PCR analysis; type: functional, cell-based
[4] = target: T1, Nuclear factor erythroid 2-related factor 2 (Mus musculus) (UniProt Q60795); experiment: Induction of Nrf2-mediated HO1 mRNA expression in mouse RAW264.7 cells at 100 uM after 2 to 4 hrs by quantitative RT-PCR analysis relative to control; type: cell-based
T1 sequence (whole entry): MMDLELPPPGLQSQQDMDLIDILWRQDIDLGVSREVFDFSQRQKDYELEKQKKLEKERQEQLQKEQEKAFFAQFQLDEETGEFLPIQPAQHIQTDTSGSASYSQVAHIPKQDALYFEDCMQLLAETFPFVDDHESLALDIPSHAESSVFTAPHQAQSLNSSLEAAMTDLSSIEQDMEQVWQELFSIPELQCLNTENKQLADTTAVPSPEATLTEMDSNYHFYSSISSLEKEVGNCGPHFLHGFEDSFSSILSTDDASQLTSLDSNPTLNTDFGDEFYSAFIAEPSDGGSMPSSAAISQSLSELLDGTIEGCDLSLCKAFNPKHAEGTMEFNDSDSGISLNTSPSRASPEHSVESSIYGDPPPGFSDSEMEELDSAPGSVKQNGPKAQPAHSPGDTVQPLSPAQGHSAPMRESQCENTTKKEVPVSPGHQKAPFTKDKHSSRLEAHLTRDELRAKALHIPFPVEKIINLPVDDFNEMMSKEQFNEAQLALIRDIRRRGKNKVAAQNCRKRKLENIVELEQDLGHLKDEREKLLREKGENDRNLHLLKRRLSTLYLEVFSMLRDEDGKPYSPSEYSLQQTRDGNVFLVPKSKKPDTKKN

[5] = target: T1, Nuclear factor erythroid 2-related factor 2 (Mus musculus); experiment: Induction of Nrf2-mediated HO1 mRNA expression in mouse RAW264.7 cells at 100 uM after 24 hrs by quantitative RT-PCR analysis relative to control; type: cell-based
[6] = target: T1, Nuclear factor erythroid 2-related factor 2 (Mus musculus); experiment: Induction of Nrf2-mediated NQO1 mRNA expression in mouse RAW264.7 cells at 100 uM after 2 to 4 hrs by quantitative RT-PCR analysis relative to control; type: cell-based
[7] = target: T1, Nuclear factor erythroid 2-related factor 2 (Mus musculus); experiment: Induction of Nrf2-mediated NQO1 mRNA expression in mouse RAW264.7 cells at 100 uM after 24 hrs by quantitative RT-PCR analysis relative to control; type: cell-based
Summary of the method: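 RAW 264.7 cells (DMEM, 10% FBS, 37°C, 5% CO2) exposed to 100 μM compound for a series of time points without stated LPS activation. Total RNA isolated, converted to cDNA, and NQO1 quantified by TaqMan real-time RT-PCR using mouse-specific assays. Fold change versus control derived by the ΔΔCt relative quantification method (40 cycles, 95/60 °C).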

[8] = target: T1, Nuclear factor erythroid 2-related factor 2 (Mus musculus); experiment: Induction of Nrf2-mediated CAT mRNA expression in mouse RAW264.7 cells at 100 uM after 4 to 20 hrs by quantitative RT-PCR analysis relative to control; type: cell-based
[9] = target: T1, Nuclear factor erythroid 2-related factor 2 (Mus musculus); experiment: Induction of Nrf2 in mouse RAW264.7 cells assessed as […] in CAT mRNA expression at 100 uM after 24 hrs by quantitative RT-PCR analysis relative to control; type: cell-based

SMILES | Activity (RAW264.7 [1]) | Activity (RAW264.7 [2]) | Activity (RAW264.7 [3]) | Activity [4] | Activity [5] | Activity [6] | Activity [7] | Activity [8] | Activity [9]
CC1(C)[C@@H](O)CC[C@]2(C)[C@H]3C(=O)C=C4[C@@H]5C[C@@](C)(C(=O)O)CC[C@]5(C)CC[C@@]4(C)[C@]3(C)CC[C@@H]12 [ENOXOLONE] | Toxic |  |  |  |  |  |  |  | 
CC1(C)CC[C@]2(C(=O)O)CC[C@]3(C)C(=CC[C@@H]4[C@@]5(C)CC[C@H](O)C(C)(C)[C@@H]5CC[C@]43C)[C@@H]2C1 [OLEANOLIC_ACID] | Non-toxic | 85% | Active | Active | inactive | Active | inactive | Active | inactive
C[C@H]1[C@H](C)CC[C@]2(C(=O)O)CC[C@]3(C)C(=CC[C@@H]4[C@@]5(C)CC[C@H](O)C(C)(C)[C@@H]5CC[C@]43C)[C@H]12 [URSOLIC ACID] | Toxic |  |  |  |  |  |  |  | 
